# Bioassay records deposited in PubChem by The Scripps Research Institute Molecular Screening Center.
# The list is not random: actives were taken first. Their share in the collection is about 4.6%.
# OX1R antag-1 – blocks the human orexin 1 receptor; 1.8% of 330,000 active; OX1R-expressing cells, FRET antagonist read-out; O43613; inhibition, % at 6.6 µM; in the data active = inhibition mostly above about 38%, no sharp cut-off; inactive = mostly below about 40%;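 also: 0% = agonist challenge alone and 100% = reference antagonist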
# Target sequence (O43613 whole entry, looked up): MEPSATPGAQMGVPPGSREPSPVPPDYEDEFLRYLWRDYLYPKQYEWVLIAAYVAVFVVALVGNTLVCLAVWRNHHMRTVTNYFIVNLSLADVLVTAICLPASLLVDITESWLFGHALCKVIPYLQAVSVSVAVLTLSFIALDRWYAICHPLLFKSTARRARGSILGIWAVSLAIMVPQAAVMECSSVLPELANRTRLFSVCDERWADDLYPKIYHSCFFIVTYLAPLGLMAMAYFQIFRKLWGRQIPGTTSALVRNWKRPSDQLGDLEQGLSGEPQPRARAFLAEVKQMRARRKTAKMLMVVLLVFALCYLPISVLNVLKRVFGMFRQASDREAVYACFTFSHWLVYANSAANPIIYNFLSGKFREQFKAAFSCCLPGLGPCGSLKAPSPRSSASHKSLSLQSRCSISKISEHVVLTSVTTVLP
# CHO parental Ca – signal in parental CHO cells, OX1R antagonist counter-screen | 0.63% of 330,000 active | inhibition, % at 5.6 µM | parental CHO-K1, ATP-induced calcium, Fluo-8 fluorescence | AID 463079;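 active = inhibition above that plate's mean sample inhibition plus 3 SD, cut at about 26% in these data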;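 also: 0% = ATP-challenged DMSO wells and 100% = DMSO wells without ATP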
#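 Test system: untransfected parental CHO cell line; also added: ATP stimulus; dosing: 5.6 µM, single dose; signal: calcium-sensitive Fluo-8 fluorescence; measure: percent inhibition of ATP-evoked calcium rise, normalized to controls; benchmarks: low control ATP plus DMSO, high control DMSO only; replication: one well per compound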
# OX1R antag-2 – blocks the human orexin 1 receptor. O43613. CHO/OX1R cells, Fluo-8 calcium fluorescence, orexin A. inhibition, % at 5 µM. 0.43% of 330,000 active. AID 434989;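 active = inhibition above its plate's threshold, mean inhibition of all tested compounds on the plate plus 3 SD, cut at about 37% in these data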;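 also: 0% = orexin A challenge wells and 100% = SB-334867-A antagonist wells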
# GPR7 antag – human neuropeptides B/W receptor 1 antagonism; P48145; GPR7-expressing cells, fluorescence antagonist assay; inhibition, % at 4.4 µM; 1.1% of 290,000 active; AID 1861; in the data active = inhibition above about 16%, passing the limit was not always enough;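 also: cells stimulated with the agonist NPW; 0% = agonist with vehicle and 100% = vehicle without agonist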
# Target sequence (P48145 whole entry, looked up): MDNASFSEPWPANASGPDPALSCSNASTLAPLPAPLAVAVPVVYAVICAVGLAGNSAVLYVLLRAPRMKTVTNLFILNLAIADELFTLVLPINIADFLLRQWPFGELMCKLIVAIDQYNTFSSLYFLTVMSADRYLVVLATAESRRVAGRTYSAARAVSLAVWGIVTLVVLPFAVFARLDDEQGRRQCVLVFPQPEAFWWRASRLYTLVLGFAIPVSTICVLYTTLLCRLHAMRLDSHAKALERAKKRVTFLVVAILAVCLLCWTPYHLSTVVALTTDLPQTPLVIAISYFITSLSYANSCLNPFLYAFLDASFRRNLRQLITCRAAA
# TAAR1 ag – human TAAR1 agonism. Q96RJ0. CHO RD-HGA16 TAAR1, Fluo-8 calcium fluorescence; vehicle wells 0%, saturating PEA agonist 100%. activation, % at 3 µM. 0.99% of 360,000 active. AID 624467;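 active = activation above the mean activation of all test compounds in the run plus 3 SD, cut at about 38% in these data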
#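 Test system: RD-HGA16 (CHO) cells co-expressing Gα16 and hTAAR1 | Doses: Single dose, 3 µM | Schedule: 17-24 h seeding, 75 min 37 °C dye, 30 min RT | Evaluation: % activation from peak over basal fluorescence ratio, DMSO-to-PEA scaled | Technique: Kinetic Fluo-8 calcium fluorescence | Benchmarks: Low control DMSO, high control PEA (EC100)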
# TAAR1 antagonist – antagonists of human TAAR1 | Q96RJ0 | CHO RD-HGA16 TAAR1, Fluo-8 calcium fluorescence, antagonist | inhibition, % at 3 µM | 1.5% of 360,000 active | AID 624466;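 active = inhibition above a per-plate cutoff, the mean inhibition of test compounds on that plate plus 3 SD, cut at about 49% in these data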;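 also: 0% = DMSO plus EC80 beta-PEA response and 100% = DMSO alone without agonist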
#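 Test system – hTAAR1-expressing CHO RD-HGA16 cells, Gα16-coupled · Also added – β-PEA at EC80 concentration, post-compound challenge · Compound – 3 µM, single point · Incubation – dye loading 75 min at 37 °C, then 30 min room temperature · Measured by – Fluo-8 intracellular calcium dye fluorescence, real-time kinetic reads · Benchmarks – vehicle and agonist controls · Replicates – singlicate, one well per test compound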
# Starred values were filed as active, the others as inactive; · = no result given.
SMILES,OX1R antag-1,CHO parental Ca,OX1R antag-2,GPR7 antag,TAAR1 ag,TAAR1 antagonist
Fc1ccc(NC(=S)N2CCCN(c3ccc(C(F)(F)F)cn3)CC2)c(F)c1,15.8,22.1,56.9*,10.1,3.3,-6.8
COc1ccc(CN(C(=O)CSc2nnc(-c3ccccc3F)o2)c2ccc(F)cc2)cc1,33.2,26.4*,7.1,-22.1,·,·
O=C(CCCN1C(=O)/C(=C/c2ccc3c(c2)OCO3)SC1=S)Nc1cccc(C(=O)O)c1,54.3*,-16.9,6.7,12.0,2.8,-14.0
O=C1/C(=C/c2ccc(O)c(O)c2)SC(=S)N1Nc1ccccc1,·,·,·,-3.7,·,·
COC(=O)c1ccc(/C=N/OCC(=O)NCCc2ccc(OC)c(OC)c2)cc1,45.0*,-14.2,1.6,-4.0,19.8,-7.6
COC(=O)[C@]12C[C@H](CC(=O)NCc3ccc(OC)c(OC)c3)C(=O)N(Cc3ccccc3)C1=C[C@H](C(C)(C)C)O[C@@H]2C,·,·,·,·,0.4,-14.5
COCCCN1C(=O)C(CC(=O)NCc2ccco2)CC(C(=O)N(C)C)=C1C (centres undefined),·,·,·,·,3.9,-4.9
COCCNC(=O)C(c1ccc(F)cc1)N(Cc1ccccc1)C(=O)CCC(=O)Nc1ccccn1 (centres undefined),70.0*,-24.6,9.7,-15.8,-0.2,3.5
Cc1cc(O)ccc1-c1cc(C(=O)NCc2ccc(F)cc2)[nH]n1,·,·,·,·,49.0*,32.3
COCCCNC(=O)/C(C#N)=C1\N=C(NC(=O)c2cccs2)c2ccccc21,47.3*,-3.5,-17.0,-10.8,9.8,26.5
COc1cc(Nc2ccc(S(N)(=O)=O)cc2)c([N+](=O)[O-])nc1[N+](=O)[O-],47.9*,11.2,-8.4,-9.9,-0.5,0.4
COc1ccc(CCCC(=O)NCCc2ccccc2)cc1,·,·,·,-0.7,-0.7,-14.6
Cc1nc2nc(-c3cccs3)[nH]c2cc1Br,42.6*,-4.6,-0.3,·,3.3,-27.7
N#C/C(=C\Nc1ccc2c(c1)OCCO2)c1nc(-c2ccccc2)cs1,9.0,-3.8,-6.6,-4.7,6.7,21.9
COc1cccc(-c2cc(C(=O)Nc3ccncc3)c3ccccc3n2)c1,18.5,-13.2,-22.7,-16.1,4.9,39.4
CCc1nc2c(OCCn3cccc3)cccn2c1N(C)C(=O)c1ccc(OC)cc1,·,·,·,·,-0.6,-3.3
CN(Cc1cccnc1)C(=O)c1cc(COc2ccc3c(c2)CCCC3)on1,27.7,40.3*,25.0,2.2,4.3,15.7
CCOC(=O)N1CCN(C(=O)c2cc(COc3ccc4ncccc4c3)on2)CC1,12.3,28.5*,22.1,-1.9,9.4,-10.6
CC(C)(C)OC(=O)N1CCCC(C(=O)Nc2cccc(C(=O)N3CCOCC3)c2)C1 (centres undefined),·,·,·,·,1.2,-6.3
CCCc1cc(=O)n2[nH]c(Cc3ccccc3)nc2n1,21.5,-14.9,-23.1,17.6*,9.5,-14.8
Cc1nc2c(-c3ccc(F)cc3)cnn2c2c1CCC2,54.5*,-13.4,0.6,-13.2,-0.9,-35.4
CCCCC(CC)CN=C(N)NC(N)=NCCCCCCN=C(N)NC(N)=NCC(CC)CCCC (centres undefined),34.4,83.5*,79.1*,·,·,·
COCCOC(=O)c1c(C)nc(SCC(=O)Nc2cccc3ccccc23)c(C#N)c1-c1ccco1,12.7,-28.6,-23.8,4.1,1.9,51.0*
CC(NCC(O)COC1CCC(C(C)(C)C)CC1)c1ccccc1 (centres undefined),6.1,20.7,-29.0,13.4,44.2*,0.9
C=CCN1C(=Nc2cccnc2)SCC1(O)c1ccc(C)cc1 (centres undefined),28.9,36.7*,18.6,23.9,·,·
SMILES,OX1R antag-1,CHO parental Ca,OX1R antag-2,GPR7 antag,TAAR1 ag,TAAR1 antagonist
COc1cccc(-c2ccc3c(c2)[C@@H]2C[C@H]4[C@@H](CN2CC3)[C@H](C)ON4C)c1,·,·,·,·,0.1,-0.4
CC(C)C(C(=O)NCc1ccccc1)N1CCN(CCN2CCOCC2)CC1 (centres undefined),·,·,·,·,0.0,-11.4
COCc1cc(N2CCN(C(=O)OC(C)(C)C)C[C@H]2C)ccc1N1CCN(Cc2ccccc2)[C@@H](C)C1,·,·,·,·,-1.7,-2.9
CCCC1OC(c2cc3c(cc2Cl)OCO3)OCC1CC (centres undefined),·,·,·,·,8.7,-4.2
Cc1[nH]c2ccccc2c1C(=O)CSc1ccc(Cl)cc1,12.2,18.1,8.7,-18.1,10.3,39.5
CCOC(=O)c1ccc(NC(=O)CCc2nc(-c3ccc(C)cc3)no2)cc1,13.6,32.8*,-0.2,-4.3,14.6,0.5
CCOc1ccc(/C=C/C(=O)c2ccccc2)cc1,-1.7,-14.6,-51.8,11.7,0.8,-11.4
COc1cccc2c1C(=O)c1c(O)c3c(c(O)c1C2=O)C[C@@](O)(C(=O)CO)C[C@@H]3O[C@H]1C[C@H](N)[C@@H](O)[C@H](C)O1,41.2*,19.5,28.9,·,·,·
COc1ccc(N(Cc2cc3cc(OC)ccc3[nH]c2=O)S(=O)(=O)c2ccc(NC(C)=O)cc2)cc1,22.5,-21.9,-17.5,-11.2,29.3,57.7*
COc1ccccc1NC(=O)CSc1nnc(-c2ccc(C)cc2)o1,4.2,3.6,-11.2,3.4,2.9,0.5
Cc1ccc(NC(=O)c2ccccc2NS(=O)(=O)c2ccc(Cl)s2)cc1S(=O)(=O)N1CCOCC1,62.6*,0.6,20.8,10.7,7.7,18.2
CC1CCN(C2=C(NS(=O)(=O)c3ccc(Cl)cc3)C(=O)c3ccccc3C2=O)CC1,30.4,-31.9,-63.3,-9.9,1.5,-10.1
CCOc1c(C(N)=O)cc([N+](=O)[O-])cc1[N+](=O)[O-],34.0,-5.0,0.1,-4.2,0.9,-9.4
COc1ccccc1N(C)S(=O)(=O)c1ccc(C(=O)N(C)Cc2cccc(OC)c2OC)cc1,·,·,·,·,4.8,31.1
CSc1ncnc2c1ncn2CCCN1CCN(C(=O)C2CC2)CC1,·,·,·,·,0.7,-9.1
Cc1cc(C)c(NC(=O)CSc2cccc[n+]2[O-])c(C)c1,4.8,-6.7,-7.9,·,1.0,-1.0
CCOC(=O)C1=C(C(=O)OCC)C2N(Cc3ccc(Br)cc3)c3ccccc3[C@@]23C[C@@H](C(=O)OC)N(S(=O)(=O)c2ccc(OC)cc2)C3=N1 (some centres undefined),·,·,·,·,1.0,3.8
CC[n+]1c(/C=C/c2ccc(OC)c(OC)c2)ccc2ccccc21,64.8*,-4.2,-23.2,-8.2,-0.1,-20.6
COc1ccc(-c2cc3ccccc3n2CC(O)Cn2nc(C)cc2C)cc1 (centres undefined),4.7,-23.3,-31.1,-3.5,1.4,-6.2
CC(=O)c1ccc(Sc2nnc(C)s2)c([N+](=O)[O-])c1,62.6*,-2.5,-3.7,0.0,1.7,-10.8
S=c1[nH]nc(-c2cccs2)n1/N=C/c1c(Cl)cccc1Cl,107.7*,33.8*,50.7*,-18.6,47.5*,52.6*
Cn1nnnc1SCC(=O)Nc1ccccc1[N+](=O)[O-],59.1,-7.6,-2.9,-4.1,6.3,-1.6
